# Paper PMC7591136 (ACS biomaterials science & engineering, 2019)
# Columns and labels:
# [1] = cited from earlier work
# [2] = pKa determination by UV–vis titration; format: physicochemical; conditions: neutral pH
# [3] = Partition coefficients, 1-octanol / PBS pH 7.4, shake flask; format: physicochemical; conditions: 1-octanol / PBS pH 7.4, 20 °C
# How it was run: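 Shake-flask (OECD) partitioning between 1-octanol and PBS pH 7.4 at 20 °C, run in triplicate with three different organic:aqueous volume ratios. Analyte was kept below 2.0 mM in each phase. Phases were separated by centrifugation and quantified by C-18 reverse-phase HPLC (35 °C, UV 300 nm) against 8-point standard curves (0.005–1.000 mg/mL). For the ionizable parent drug, the value is a distribution coefficient.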
# HIV-1 BaL = format: cell-based; conditions: Human immunodeficiency virus 1, BAL, TZM-bl, 48 h
SMILES,reported aqueous solubility [1] [µg/mL],ionized fraction [2] [%],apparent POW (distribution coefficient) [3],IC50 (HIV-1 BaL) [nM],aqueous solubility ([1]; neutral form) [µg/mL]
Cc1cc(C)c(Nc2ccnc(Nc3ccc(C#N)cc3)n2)c(C)c1 [dapivirine],< 10,–,–,–,–
O=C1Nc2ccc(Cl)cc2[C@@](C#CC2CC2)(C(F)(F)F)O1 [efavirenz],< 10,–,–,–,–
Cc1cccc(C)c1OCC(=O)N[C@@H](Cc1ccccc1)[C@@H](O)C[C@H](Cc1ccccc1)NC(=O)[C@H](C(C)C)N1CCCNC1=O [liponavir],< 10,–,–,–,–
"Cc1nnc(C(=O)NC(C)(C)c2nc(C(=O)NCc3ccc(F)cc3)c(O)c(=O)n2C)o1 [RAL, raltegravir]",–,> 85,2.0,4.5 ± 0.5,1300
